ChEMBL document CHEMBL4321882, “α-Helix-Mimicking Sulfono-γ-AApeptide Inhibitors for p53-MDM2/MDMX Protein-Protein Interactions” (J Med Chem, 2020)
Active and inactive are the calls of the source. The rule behind the calls is not given here.

Key:
[1] = target: T1, E3 ubiquitin-protein ligase Mdm2 (Homo sapiens, UniProt Q00987); test: Binding affinity to human MDM2 expressed in Escherichia coli expression system by using (FITC)-labeled p53 peptide based fluorescence polarization competitive assay
Target sequence in this assay (Q00987 whole entry): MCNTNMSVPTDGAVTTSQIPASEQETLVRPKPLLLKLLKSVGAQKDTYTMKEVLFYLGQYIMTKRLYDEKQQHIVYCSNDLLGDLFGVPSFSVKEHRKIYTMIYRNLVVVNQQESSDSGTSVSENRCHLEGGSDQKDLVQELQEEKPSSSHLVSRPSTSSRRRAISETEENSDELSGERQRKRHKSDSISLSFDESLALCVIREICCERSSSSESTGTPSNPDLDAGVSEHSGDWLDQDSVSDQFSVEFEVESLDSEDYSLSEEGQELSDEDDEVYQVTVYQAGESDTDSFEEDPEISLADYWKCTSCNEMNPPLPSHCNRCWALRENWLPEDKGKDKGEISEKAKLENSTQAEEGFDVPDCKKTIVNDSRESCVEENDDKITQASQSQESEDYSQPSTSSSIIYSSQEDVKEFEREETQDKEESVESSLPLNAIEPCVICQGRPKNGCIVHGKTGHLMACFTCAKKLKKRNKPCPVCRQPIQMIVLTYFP

[2] = target: T2, Protein Mdm4 (Homo sapiens, UniProt O15151); test: Binding affinity to MDMX (unknown origin) by using (FITC)-labeled p53 peptide based fluorescence polarization competitive assay
T2 sequence (O15151 whole entry): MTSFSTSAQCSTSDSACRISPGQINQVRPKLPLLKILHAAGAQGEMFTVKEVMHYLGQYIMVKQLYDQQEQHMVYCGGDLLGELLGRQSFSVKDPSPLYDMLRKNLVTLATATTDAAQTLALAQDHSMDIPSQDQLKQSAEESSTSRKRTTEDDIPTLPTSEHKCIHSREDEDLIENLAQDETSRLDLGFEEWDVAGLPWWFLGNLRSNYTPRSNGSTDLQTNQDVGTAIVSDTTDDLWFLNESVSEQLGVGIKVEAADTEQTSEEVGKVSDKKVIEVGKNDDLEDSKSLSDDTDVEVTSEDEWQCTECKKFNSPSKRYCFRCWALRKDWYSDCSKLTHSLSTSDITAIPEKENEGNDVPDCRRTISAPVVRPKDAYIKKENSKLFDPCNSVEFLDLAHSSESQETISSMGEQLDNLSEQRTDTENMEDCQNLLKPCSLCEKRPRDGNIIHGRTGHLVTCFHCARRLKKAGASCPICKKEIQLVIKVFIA

[3] = target: T3, Tumour suppressor p53/oncoprotein Mdm2 (Homo sapiens) (UniProt P04637+Q00987); test: Inhibition of MDM2/p53 interaction in human U2OS cells assessed as increase in p21 level at 30 uM incubated for 16 hrs by Western blot analysis; assay type: cell-based
T3 sequence (P04637 whole entry, looked up): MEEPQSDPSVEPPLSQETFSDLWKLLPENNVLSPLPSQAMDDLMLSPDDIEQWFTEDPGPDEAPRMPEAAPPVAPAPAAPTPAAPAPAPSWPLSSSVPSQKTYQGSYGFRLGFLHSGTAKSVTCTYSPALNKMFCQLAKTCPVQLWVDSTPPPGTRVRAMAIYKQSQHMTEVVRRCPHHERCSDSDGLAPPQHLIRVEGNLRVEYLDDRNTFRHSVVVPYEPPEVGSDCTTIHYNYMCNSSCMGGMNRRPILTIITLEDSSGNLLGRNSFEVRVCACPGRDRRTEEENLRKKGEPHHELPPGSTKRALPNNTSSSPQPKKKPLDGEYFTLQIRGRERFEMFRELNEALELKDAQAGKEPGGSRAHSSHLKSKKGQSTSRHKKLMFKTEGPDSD
T3 sequence (Q00987 whole entry, looked up): as the sequence (Q00987 whole entry) above
Outline: (§1)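 Exponentially growing U2OS cells were treated at 30 μM for 16 h, then lysed in RIPA with 1 mM PMSF and protease inhibitors. Lysates were resolved by SDS-PAGE and blotted. Blots were blocked in PBS with 5% milk and 0.1% Tween 20.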

[4] = target: T3, Tumour suppressor p53/oncoprotein Mdm2 (Homo sapiens); test: Inhibition of MDM2/p53 interaction in human U2OS cells assessed as increase in p53 level at 30 uM incubated for 16 hrs by Western blot analysis; assay type: cell-based; outline: as §1
[5] = Enzymatic stability assessed as pronase (unknown origin)-mediated compound hydrolysis at pH 7.8 at 0.1 mg/ml incubated for 24 hrs by HPLC-MS analysis; assay type: ADME; conditions: buffer, pH 7.8, 24 h
Outline: (§2)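 Compound (0.1 mg/mL) was incubated with 0.1 mg/mL α-chymotrypsin or pronase in 100 mM ammonium bicarbonate, pH 7.8, at 37 °C for 24 h. Mixtures were concentrated by speed vacuum to remove water and buffer salt. Residual compound was then analysed by HPLC-MS.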

[6] = target: T3, Tumour suppressor p53/oncoprotein Mdm2 (Homo sapiens); test: Inhibition of MDM2/p53 interaction in human U2OS cells assessed as increase in MDM2 level at 30 uM incubated for 16 hrs by Western blot analysis; assay type: cell-based; outline: as §1
[7] = target: Cellular tumor antigen p53 (Homo sapiens) (UniProt P04637); test: Activation of p53 in human U2OS cells cotransfected with BP100-luc and CMV-lacZ gene assessed as luciferase gene expression at 30 uM incubated for 18 hrs by p53-dependent luciferase transcriptional activation assay; assay type: cell-based
Sequence of Cellular tumor antigen p53 (Homo sapiens) (P04637 whole entry, looked up, the tested form may be a part): as the sequence (P04637 whole entry, looked up) above
Outline: (§3)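 U2OS cells stably carrying the p53-responsive BP100-luc reporter and a CMV-lacZ control were seeded at 100,000 per well 24 h before dosing at 30 μM. Lysates were assayed for luciferase and β-gal activity. […] Each value is the average of at least three measurements, with standard deviation.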

[8] = Enzymatic stability assessed as alpha-chymotrypsin (unknown origin)-mediated compound hydrolysis at pH 7.8 at 0.1 mg/ml incubated for 24 hrs by HPLC-MS analysis; assay type: ADME; conditions: human, buffer, pH 7.8, 24 h; outline: as §2
[9] = system: HCT-116; test: Antiproliferative activity against human HCT116 cells expressing wild-type p53 assessed as reduction in cell viability at 200 uM incubated for 48 hrs by MTT assay
[10] = target: Cellular tumor antigen p53 (Homo sapiens) (UniProt P04637); test: Activation of p53 in human U2OS cells cotransfected with BP100-luc and CMV-lacZ gene assessed as lacZ gene expression at 30 uM incubated for 18 hrs by p53-dependent luciferase transcriptional activation assay; assay type: cell-based; outline: as §3
[11] = target: T1, E3 ubiquitin-protein ligase Mdm2; test: Binding affinity to human MDM2 (17-125 residues) by NMR spectroscopic analysis
Outline: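 Uniformly 15N/13C-labelled human MDM2 residues 17–125 was analysed free and with ligand. Sensitivity-enhanced 1H–15N HSQC and 3D HNCA spectra were recorded for resonance assignment. Buffer was 50 mM sodium phosphate, 100 NaCl, 1 mM EDTA, 0.02% sodium azide and 2 mM DTT, pH 6.8, with 10% D2O.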
Target sequence in this assay (Q00987 whole entry, looked up): as the sequence (Q00987 whole entry) above

[12] = target: T1, E3 ubiquitin-protein ligase Mdm2; test: Potency index, ratio of p53 binding affinity to compound binding affinity to human MDM2 (17-125 residues) by NMR spectroscopic analysis
Target sequence in this assay (Q00987 whole entry, looked up): as the sequence (Q00987 whole entry) above

[13] = system: HCT-116; test: Antiproliferative activity against human HCT116 cells harboring p53 deletion mutant assessed as reduction in cell viability at 200 uM incubated for 48 hrs by MTT assay
[14] = target: T1, E3 ubiquitin-protein ligase Mdm2; test: Potency index, ratio of p53 IC50 to test compound IC50 for binding affinity to human MDM2 expressed in Escherichia coli expression system by using (FITC)-labeled p53 peptide based fluorescence polarization competitive assay
Target sequence in this assay (Q00987 whole entry, looked up): as the sequence (Q00987 whole entry) above

| Compound | IC50 ([1]; read-out: IC50) [nM] | IC50 [2] [nM] | inhibition [3] | inhibition [4] | Stability [5] | inhibition [6] | Activity [7] | Stability [8] | Kd [1] [nM] | Kd [2] [nM] | Activity [10] | Activity [11] | Ratio [12] | Ratio IC50 [14] | inhibition [9] | Activity [13] | IC50 [1] |
| --- | --- | --- | --- | --- | --- | --- | --- | --- | --- | --- | --- | --- | --- | --- | --- | --- | --- |
| CC(=O)N[C@@H](CC(C)C)CN(CC(=O)N[C@@H](Cc1ccccc1)CN(CC(=O)N[C@@H](CCC(=O)O)CN1CC(=O)N[C@@H](Cc2c[nH]c3ccccc23)CN(S(C)(=O)=O)CC(=O)N[C@@H](CCCCN)CN(CC(=O)N[C@@H](CC(C)C)CN(CC(=O)N[C@@H](C)CN(CC(N)=O)S(C)(=O)=O)S(=O)(=O)CC(C)C)S(=O)(=O)CC/C=C/CCCCS1(=O)=O)S(C)(=O)=O)S(=O)(=O)c1ccc(Cl)cc1 | 3600 | 6600 | Active | Active | Stable | Active | 25% | Stable | – | – | – | – | – | – | – | – | – |
| CC(=O)N[C@@H](CC(C)C)CN(CC(=O)N[C@@H](Cc1ccccc1)CN(CC(=O)N[C@@H](CCC(=O)O)CN(CC(=O)N[C@@H](Cc1c[nH]c2ccccc12)CN(CC(=O)N[C@@H](CCCCN)CN(CC(=O)N[C@@H](CC1CCCCC1)CN(CC(=O)N[C@@H](C)CN(CC(N)=O)S(C)(=O)=O)S(=O)(=O)CC(C)C)S(C)(=O)=O)S(C)(=O)=O)S(C)(=O)=O)S(C)(=O)=O)S(=O)(=O)c1ccc(Cl)cc1 | – | – | – | – | Stable | – | – | Stable | – | – | – | – | – | – | – | – | – |
| CC(=O)N[C@@H](CC(C)C)CN(CC(=O)N[C@@H](Cc1ccccc1)CN(CC(=O)N[C@@H](CCC(=O)O)CN(CC(=O)N[C@@H](C)CN(CC(=O)N[C@@H](CCCCN)CN(CC(=O)N[C@@H](CC(C)C)CN(CC(=O)N[C@@H](C)CN(CC(N)=O)S(C)(=O)=O)S(=O)(=O)CC(C)C)S(C)(=O)=O)S(C)(=O)=O)S(C)(=O)=O)S(C)(=O)=O)S(=O)(=O)c1ccc(Cl)cc1 | – | – | – | – | – | – | – | – | – | – | – | – | – | – | – | – | Not Active |
| CC(=O)N[C@@H](CC(C)C)CN(CC(=O)N[C@@H](Cc1ccccc1)CN(CC(=O)N[C@@H](CCC(=O)O)CN1CC(=O)N[C@@H](Cc2c[nH]c3ccccc23)CN(S(C)(=O)=O)CC(=O)N[C@@H](CCCCN)CN(CC(=O)N[C@@H](CC(C)C)CN(CC(=O)N[C@@H](C)CN(CC(N)=O)S(C)(=O)=O)S(=O)(=O)CC(C)C)S(=O)(=O)CCCC/C=C/CCCCS1(=O)=O)S(C)(=O)=O)S(=O)(=O)c1ccc(Cl)cc1 | 1900 | 3900 | Active | Active | Stable | Active | 70% | Stable | – | – | – | – | – | – | Active | Active | – |

Now from value to compound, other results behind:

| IC50 ([1]; read-out: IC50) [nM] | IC50 [2] [nM] | inhibition [3] | inhibition [4] | Stability [5] | inhibition [6] | Activity [7] | Stability [8] | Kd [1] [nM] | Kd [2] [nM] | Activity [10] | Activity [11] | Ratio [12] | Ratio IC50 [14] | Compound | inhibition [9] | Activity [13] | IC50 [1] |
| --- | --- | --- | --- | --- | --- | --- | --- | --- | --- | --- | --- | --- | --- | --- | --- | --- | --- |
| 891 | 3600 | – | – | Stable | – | Active | Stable | 26 | 221 | inactive | Active | 10 | – | CC(=O)N[C@@H](CC(C)C)CN(CC(=O)N[C@@H](Cc1ccccc1)CN(CC(=O)N[C@@H](CCC(=O)O)CN(CC(=O)N[C@@H](Cc1c[nH]c2ccccc12)CN(CC(=O)N[C@@H](CCCCN)CN(CC(=O)N[C@@H](CC1CCC1)CN(CC(=O)N[C@@H](C)CN(CC(N)=O)S(C)(=O)=O)S(=O)(=O)CC(C)C)S(C)(=O)=O)S(C)(=O)=O)S(C)(=O)=O)S(C)(=O)=O)S(=O)(=O)c1ccc(Cl)cc1 | Active | Active | – |
| 2800 | 6000 | – | – | Stable | – | Active | Stable | 57 | 370 | inactive | – | – | 1.5 | CC(=O)N[C@@H](CC(C)C)CN(CC(=O)N[C@@H](Cc1ccccc1)CN(CC(=O)N[C@@H](CCC(=O)O)CN(CC(=O)N[C@@H](Cc1c[nH]c2ccccc12)CN(CC(=O)N[C@@H](CCCCN)CN(CC(=O)N[C@@H](CC(C)C)CN(CC(=O)N[C@@H](C)CN(CC(N)=O)S(C)(=O)=O)S(=O)(=O)CC(C)C)S(C)(=O)=O)S(C)(=O)=O)S(C)(=O)=O)S(C)(=O)=O)S(=O)(=O)c1ccc(Cl)cc1 | – | – | – |
